The nature of experiment [1]: Inhibition of Mycobacterium smegmatis recombinant DprE1 using farnesylphosphoryl-beta-D-ribofuranose as substrate assessed as conversion of amplex red to resorufin after 30 mins. Also on record: species or system Mycolicibacterium smegmatis. In a few lines:
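Msm DprE1 (thioredoxin-6His fusion of Msm Rv3790) at 75 nM, preincubated 30 min with 10 μM FAD. Buffer: 50 mM glycylglycine pH 8.5, 200 mM potassium glutamate, 0.002% Brij-35, 2% DMSO, 25 °C. Started with 300 μM farnesylphosphoryl-β-D-ribofuranose, 0.01 mg/mL HRP and 50 μM Amplex Red.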

For experiment [2], the system named is Streptococcus pneumoniae. The experiment is described as follows: Antimicrobial activity against Streptococcus pneumoniae ARC548 at 100 uM. It counts as functional, organism-based. In a few lines:
(§1)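 Nonmycobacterial panel of Candida albicans, Gram-negative and Gram-positive pathogens.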

Experiment [3] relates to Mycobacterium tuberculosis. The experiment is described as follows: Antimycobacterial activity against Mycobacterium tuberculosis H37Rv under hypoxic condition after 6 days by resazurin assay. Format: functional. On the technique in general: Resazurin is reduced to fluorescent resorufin, in cell work by metabolically active cells.
Experiment [4] deals with Escherichia coli. Description: Antimicrobial activity against Escherichia coli ARC523 at 100 uM. It counts as functional, organism-based. In short, it runs like this:
as §1

Experiment [5] relates to Mycolicibacterium smegmatis. The experiment is described as follows: Antimicrobial activity against Mycobacterium smegmatis mc2155 at 100 uM. Format: functional, organism-based. To be noted: str. MC2 155.
For experiment [6], the system named is Mycobacterium tuberculosis. The experiment is described as follows: Antimycobacterial activity against Mycobacterium tuberculosis H37Rv after 5 days by standard microdilution method. It counts as functional. To be noted: 120 h. A general note: Broth dilution looks for growth in wells or tubes with falling amounts of substance.
The test system of experiment [7] is Escherichia coli. Description: Antimicrobial activity against Escherichia coli ARC524 at 100 uM. Format: functional, organism-based. In a few lines:
as §1

For experiment [8], the system named is Haemophilus influenzae. The experiment is described as follows: Antimicrobial activity against Haemophilus influenzae ARC158 at 100 uM. It counts as functional, organism-based. In short, it runs like this:
as §1

Experiment [9] relates to Pseudomonas aeruginosa. The experiment is described as follows: Antimicrobial activity against Pseudomonas aeruginosa ARC545 at 100 uM. Format: functional, organism-based. In a few lines: as §1
For experiment [10], the system named is Mycolicibacterium smegmatis. The experiment is described as follows: Antimicrobial activity against Mycobacterium smegmatis ATCC 607 at 100 uM. It counts as functional, organism-based.
Experiment [11] relates to Staphylococcus aureus. Description: Antimicrobial activity against Staphylococcus aureus ARC517 at 100 uM. It counts as functional, organism-based. In short, it runs like this:
as §1

For experiment [12], the system named is Klebsiella pneumoniae. The experiment is described as follows: Antimicrobial activity against Klebsiella pneumoniae ARC1865 at 100 uM. It counts as functional, organism-based. In short, it runs like this: as §1
The test system of experiment [13] is Pseudomonas aeruginosa. The experiment is described as follows: Antimicrobial activity against Pseudomonas aeruginosa ARC546 at 100 uM. Format: functional, organism-based. In a few lines:
as §1

Experiment [14] has as its system Haemophilus influenzae. Description: Antimicrobial activity against Haemophilus influenzae ARC446 at 100 uM. It counts as functional, organism-based. In a few lines:
as §1

Experiment [15] relates to Candida albicans. Description: Antimicrobial activity against Candida albicans ARC527 at 100 uM. It counts as functional, organism-based. In a few lines: as §1

pIC50: −log10 of the molar value. Values after ≈ are worked out from the molar mass of the structure shown. Active and inactive are the calls of the source. No cut-off for these calls is given here. Bounds are passed on as bounds.

Usually pIC50 stands for the negative decadic logarithm of the IC50, by convention in mol/L. As usually defined, the MIC is the lowest concentration found to suppress growth. Read a low MIC as a more susceptible organism. In the case of `Cc1onc(C(=O)N2CCC(Nc3cc(=O)[nH]c4ccc(F)cc34)CC2)c1C`, in experiment [1], the pIC50 is greater than 8.22. For the same molecule, the outcome in [2], in experiment [3], in experiment [4], in experiment [5], in experiment [7] and in [8] was inactive. Further, the outcome in experiment [9], in experiment [10], in experiment [11], in [12], in [13] and in [14] was inactive. Also, the outcome in experiment [15] was inactive. 6.2 µM (≈ 2.38 µg/mL) was the least that counted as inhibitory in experiment [6] (MIC).

Consider `Cn1ncc(C(=O)N2CCC(Nc3cc(=O)n(C)c4cc(F)c(F)cc34)CC2)c1Cl`, for which the pIC50 in experiment [1] is 7.70. Besides, the outcome in [2], in [3], in experiment [4], in experiment [5], in [7] and in experiment [8] was inactive. Also, the result in [9], in experiment [10], in [11], in [12], in [13] and in experiment [14] was inactive. In addition, the outcome in experiment [15] was inactive. In experiment [6], this molecule gave an MIC of 3.1 µM (≈ 1.35 µg/mL).

Regarding `Cn1ncc(C(=O)N2CCC(Nc3cc(=O)[nH]c4c(F)cccc34)CC2)c1Cl`, the pIC50 in [1] was 7.96. For the same molecule, the result in [2], in [3], in experiment [4], in [5], in experiment [7] and in [8] was inactive. For the same molecule, the result in experiment [9], in experiment [10], in [11], in [12], in experiment [13] and in experiment [14] was inactive. Moreover, the result in experiment [15] was inactive. For the same molecule, in experiment [6], the MIC turned out to be 3.1 µM (≈ 1.25 µg/mL).

Take `CN(c1cc(=O)[nH]c2ccccc12)C1CCN(C(=O)c2cnn(C)c2Cl)CC1`: the pIC50 in experiment [1] was 4.74. The result in experiment [2], in experiment [3], in [4], in experiment [5], in experiment [7] and in [8] was inactive. The result in experiment [9], in experiment [10], in [11], in [12], in experiment [13] and in experiment [14] was inactive. Moreover, the result in experiment [15] was inactive. In [6], the minimum inhibitory concentration (MIC) was greater than 250 µM.

With `CCn1ncc(C(=O)N2CCC(Nc3cc(=O)[nH]c4ccc(F)cc34)CC2)c1Cl`, the pIC50 in experiment [1] is 7.35. Further, the outcome in experiment [2], in experiment [3], in experiment [4], in experiment [5], in [7] and in [8] was inactive. Also, the outcome in experiment [9], in [10], in [11], in experiment [12], in experiment [13] and in [14] was inactive. In addition, the outcome in experiment [15] was inactive. In addition, in experiment [6], the MIC is 12.5 µM (≈ 5.22 µg/mL).

For the origin of these results see ChEMBL document CHEMBL3286182, “4-aminoquinolone piperidine amides: noncovalent inhibitors of DprE1 with long residence time and potent antimycobacterial activity” (J Med Chem, 2014).
